In ChEMBL document CHEMBL4190218, “Potent Inhibitor of Drug-Resistant HIV-1 Strains Identified from the Medicinal Plant Justicia gendarussa” (J Nat Prod, 2017):

Legend:
[1] = system: Human immunodeficiency virus 1; experiment: Antiviral activity against HIV1/VSV-G pseudovirus infected in human A549 cells assessed as downregulation of U5/gag gene expression after 48 hrs by Taqman-based real-time PCR analysis; type: functional
Procedure, shortened: (§1)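 A549 cells infected with VSV-G/HIV pseudovirus while treated with compound or AZT, 10-fold dilutions from 5 μg/mL, triplicate. After 48 h, cells processed for reverse transcription and TaqMan real-time PCR. R/U5 amplicon reads early transcripts, U5/gag reads late transcripts; GAPDH and 18S as internal controls.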

[2] = system: Human immunodeficiency virus 1; experiment: Antiviral activity against NNRTI-resistant HIV1 isolate N119 infected in PHA-stimulated human PBMC assessed as reduction in p24 level after 7 days by ELISA; type: functional, organism-based; settings: Human immunodeficiency virus 1, isolate N119, PBMC, 168 h
Procedure, shortened: (§2)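 Donor PBMCs in R-3 medium (RPMI 1640, 15−20% FBS, 5% IL-2, penicillin/streptomycin, 2 mM L-glutamine), PHA-stimulated (2−3 μg/mL) 7 days; 1 × 10^5 cells/well with compound, challenged with 1000 TCID50 virus. p24 in supernatant by ELISA after 7 days. Seven concentrations (5, 1, 0.2, 0.04, 0.008, […], 0 μg/mL); IC50 versus no-drug wells; AZT positive control; three experiments, each triplicate.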

[3] = system: Human immunodeficiency virus 1; experiment: Antiviral activity against HIV1 isolate 89.6 infected in PHA-stimulated human PBMC assessed as reduction in p24 level after 7 days by ELISA; type: functional, organism-based; procedure, shortened: as §2
[4] = system: Human immunodeficiency virus 1; experiment: Antiviral activity against HIV1 isolate SF162 infected in PHA-stimulated human PBMC assessed as reduction in p24 level after 7 days by ELISA; type: functional, organism-based; procedure, shortened: as §2
[5] = system: Human immunodeficiency virus 1; experiment: Antiviral activity against NRTI-resistant HIV1 isolate 1617-1 infected in PHA-stimulated human PBMC assessed as reduction in p24 level after 7 days by ELISA; type: functional, organism-based; settings: Human immunodeficiency virus 1, isolate 1617-1, PBMC, 168 h; procedure, shortened: as §2
[6] = system: Human immunodeficiency virus 1; experiment: Antiviral activity against HIV1 isolate LAV infected in PHA-stimulated human PBMC assessed as reduction in p24 level after 7 days by ELISA; type: functional, organism-based; settings: Human immunodeficiency virus 1, isolate LAV, 168 h; procedure, shortened: as §2
[7] = system: Human immunodeficiency virus 1; experiment: Antiviral activity against HIV1 isolate BAL infected in PHA-stimulated human PBMC assessed as reduction in p24 level after 7 days by ELISA; type: functional, organism-based; procedure, shortened: as §2
[8] = system: Human immunodeficiency virus 1; experiment: Antiviral activity against HIV1 isolate LAV0.04 infected in PHA-stimulated human PBMC assessed as reduction in p24 level after 7 days by ELISA; type: functional, organism-based; procedure, shortened: as §2
[9] = system: Human immunodeficiency virus 1; experiment: Antiviral activity against HIV1/VSV-G pseudovirus infected in human A549 cells assessed as downregulation of R/U5 gene expression after 48 hrs by Taqman-based real-time PCR analysis; type: functional; procedure, shortened: as §1
[10] = system: Human immunodeficiency virus 1; experiment: Antiviral activity against HIV1 virions derived from […] or HIV/HA virions infected 293T cells using human A549 cells as target cells assessed as inhibition of viral replication using compound pre-mixed virions followed by incubation with target cells for 24 hrs by luciferase reporter gene assay based defective HIV1 pseudoviral assay; type: functional, organism-based; settings: Human immunodeficiency virus 1, 24 h
Procedure, shortened: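 Pseudovirions made by cotransfecting 293T cells with VSV-G, or HA plus NA, envelope plasmids and pNL4-3-Luc.R-.E- vector; supernatant collected at 48 h and filtered. A549 cells, 0.5 × 10^5/well in DMEM. Virus (~2 × 10^6 RLUs) premixed with sample, incubated with cells 24 h, then medium replaced. Luciferase read in lysates 48 h postinfection. Three experiments, each triplicate.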

A549 = experiment: Cytotoxicity against human A549 cells at 19 uM after 48 hrs by CellTiter 96 AQueous one solution cell proliferation assay; type: cell-based; settings: a549, 48 h
Procedure, shortened: (§3)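 About 5000 cells/well in DMEM with FBS and penicillin/streptomycin; compound in DMSO added next day, 24 h at 37 °C, 5% CO2, then medium replaced. At 48 h after addition, CellTiter 96 Aqueous One added for 4 h, stopped with 10% SDS, absorbance read at 450 nm.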

[11] = Cytotoxicity against human PBMC after 48 hrs by CellTiter 96 AQueous one solution cell proliferation assay; type: cell-based
HeLa = experiment: Cytotoxicity against human HeLa cells at 19 uM after 48 hrs by CellTiter 96 AQueous one solution cell proliferation assay; type: cell-based; procedure, shortened: as §3
[12] = system: Human immunodeficiency virus 1; experiment: Antiviral activity against HIV1/VSV-G pseudovirus infected in human A549 cells assessed as downregulation of R/U5 gene expression at 0.005 ug/ml after 48 hrs by Taqman-based real-time PCR analysis; type: functional; settings: Human immunodeficiency virus 1, A549, 48 h; procedure, shortened: as §1
[13] = system: Human immunodeficiency virus 1; experiment: Antiviral activity against HIV1/VSV-G pseudovirus infected in human A549 cells assessed as downregulation of U5/gag gene expression at 0.005 ug/ml after 48 hrs by Taqman-based real-time PCR analysis; type: functional; settings: Human immunodeficiency virus 1, A549, 48 h; procedure, shortened: as §1
[14] = Human immunodeficiency virus 1, isolate 89.6, PBMC, 168 h
[15] = Human immunodeficiency virus 1, isolate SF162, PBMC, 168 h
[16] = Human immunodeficiency virus 1, isolate BAL, PBMC, 168 h
[17] = Human immunodeficiency virus 1, isolate LAV0.04, PBMC, 168 h

Row | SMILES | IC50 [2] [nM] | Activity [3] | IC50 [3, 14] [nM] | Activity [4] | IC50 [4, 15] [nM] | IC50 [5] [nM] | IC50 [6] [nM] | Activity [7] | IC50 [7, 16] [nM] | Activity [8] | IC50 [8, 17] [nM] | IC50 [10] [nM] | other results
1 | Cc1cn([C@H]2C[C@H](N=[N+]=[N-])[C@@H](CO)O2)c(=O)[nH]c1=O [ZIDOVUDINE] | 5.2 | Dose-dependent effect | 95 | Dose-dependent effect | 85 | 3510 | 72 | Dose-dependent effect | 77 | Dose-dependent effect | 79 | – | Activity [1]: Dose-dependent effect; inhibition (INH) [1]: 40%; Activity [9]: Dose-dependent effect; inhibition (INH) [9]: 40%
2 | COc1cc2c(O[C@@H]3O[C@H](CO)[C@@H](O)[C@H](O)[C@H]3O)c3c(c(-c4ccc5c(c4)OCO5)c2cc1OC)C(=O)OC3 | – | – | – | – | – | – | – | – | – | – | – | 770 | –
3 | COc1cc2c(O[C@@H]3O[C@H](C)[C@@H](O)[C@H](O)[C@H]3O)c3c(c(-c4ccc5c(c4)OCO5)c2cc1OC)C(=O)OC3 [PATENTIFLORIN A] | 47 | Dose-dependent effect | 32 | Dose-dependent effect | 37 | 61 | 108 | Dose-dependent effect | 30 | Dose-dependent effect | 24 | 26.9 to 27 | Activity (A549): Non-Toxic; IC50 ([3]; pbmc): 31 nM; CC50 at 48 h [11]: 75 µM; IC50 ([4]; pbmc): 30 nM; Activity (HeLa): Non-Toxic; IC50 ([7]; pbmc): 32 nM; inhibition at 0.005 µg/mL [12]: 75%; inhibition at 0.005 µg/mL [13]: 75%; IC50 ([8]; pbmc): 32 nM
4 | Cc1ccnc2c1NC(=O)c1cccnc1N2C1CC1 [NEVIRAPINE] | > 100000 | – | – | – | – | 156 | 532 | – | – | – | – | – | –
5 | COc1cc2c(O[C@@H]3OC[C@@H](O)[C@H](O)[C@H]3O)c3c(c(-c4ccc5c(c4)OCO5)c2cc1OC)C(=O)OC3 | – | – | – | – | – | – | – | – | – | – | – | 510 | –
6 | COc1cc2c(O)c3c(c(-c4ccc5c(c4)OCO5)c2cc1OC)C(=O)OC3 [DIPHYLLIN] | – | – | – | – | – | – | – | – | – | – | – | 1710 | –
